In article PMC5147053 (Drugs in Context, 2016):

How the values were obtained:
[1] = Safety assessment: treatment-emergent adverse events; type: in vivo, human
Method in brief: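 Patients with advanced or metastatic cancer took single 150 mg oral doses of the test compound in a 3-period crossover: high-shear wet granulation, roller-compaction dry-milled and slurry-milled formulations, with washouts of 48 h to 5 days. Safety monitoring covered AEs, SAEs, physical exams, vital signs, lab tests and concomitant medications. TEAEs were graded by CTCAE v3.0 for all patients dosed at least once.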

[2] = oral; cited from earlier work
[3] = single 150 mg dose, N=14, regardless of causality

Cc1cccc(-c2nn3c(c2-c2ccnc4ccc(C(N)=O)cc24)CCC3)n1 [Galunisertib]
SAEs or deaths during the study ([1]; 14 patients, any formulation): no SAEs or deaths | Study discontinuations due to TEAEs ([1]; 14 patients, any formulation): no study discontinuations | TEAEs determined to be related to galunisertib by the investigator ([1]; 14 patients, any formulation): None | Number of patients reporting TEAEs regardless of causality ([1]; of 14 patients, any formulation, single 150 mg doses): Five | Number of patients with TEAE Convulsion (Grade 1) [1, 3]: 1 | Number of patients with TEAE Dizziness (Grade 1) [1, 3]: 1 | Number of patients with TEAE Hyperglycemia (Grade 1) [1, 3]: 1 | Number of patients with TEAE Lymphopenia (Grade 3) [1, 3]: 2 | Number of patients with TEAE Pyrexia (Grade 1) [1, 3]: 1 | Number of patients with TEAE Vulvovaginitis (Grade 1) [1, 3]: 1 | Mean terminal half-life [2]: 8 h | Time of peak plasma concentrations following administration [2]: 0.5 to 2 h
